Measurements taken from ChEMBL document CHEMBL3352689 (J Med Chem, 2014).

How the values were obtained:
[1] = Metabolic stability in rabbit liver microsomes; format: ADME, Oryctolagus cuniculus
How it was run: (§1)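 The free acid was incubated with hepatic microsomes of each species. Stability is reported as clearance in μL/min/mg microsomal protein.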

Macaca fascicularis [2] = assay: Total clearance in monkey at 1 mg/kg, iv; conditions: cynomolgus monkey, in vivo
Macaca fascicularis [3] = assay: AUC in monkey at 1 mg/kg, po; conditions: cynomolgus monkey, plasma
Oryctolagus cuniculus = assay: Oral bioavailability in rabbit assessed as 4-[2-({6-Fluoro-2-[({[3-(methyloxy)phenyl]methyl}amino)-carbonyl]-4-oxo-3,4-dihydroquinazolin-5-yl}oxy)ethyl]-benzoic acid at 1 mg/kg; format: ADME, organism-based; conditions: in vivo
How it was run: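 Rabbits, three males, received the free-acid form orally in 0.5% methyl cellulose at 1 mg/kg. Oral bioavailability was calculated.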

[4] = Total clearance in guinea pig at 1 mg/kg, iv; format: ADME, organism-based, Cavia porcellus; design: dose 1 mg/kg, route intravenous; conditions: in vivo
How it was run: (§2)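 Three male animals per species. Dosing was intravenous, with the compound in DMA/PEG400 or DMSO. Steady-state volume of distribution and total body clearance were derived from plasma levels.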

[5] = Total clearance in rat at 1 mg/kg, iv; format: ADME, organism-based; design: dose 1 mg/kg, route intravenous; conditions: in vivo; how it was run: as §2
[6] = Total clearance in dog at 1 mg/kg, iv; format: ADME, organism-based, Canis lupus familiaris; design: dose 1 mg/kg, route intravenous; conditions: in vivo; how it was run: as §2
[7] = Oral bioavailability in rabbit at 10 mg/kg; format: ADME, organism-based, Oryctolagus cuniculus; conditions: in vivo
How it was run: (§3)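 Three male animals per species. The sodium salt was given as a single oral dose in 0.5% methyl cellulose. Plasma Tmax, Cmax, AUC and oral bioavailability were derived.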

[8] = Tmax in dog at 10 mg/kg, po; format: ADME, organism-based, Canis lupus familiaris; design: dose 10 mg/kg, route oral; conditions: in vivo; how it was run: as §3
[9] = Oral bioavailability in guinea pig at 3 mg/kg; format: ADME, organism-based, Cavia porcellus; conditions: in vivo; how it was run: as §3
[10] = AUC in guinea pig at 3 mg/kg, po; format: ADME, organism-based, Cavia porcellus; design: dose 3 mg/kg, route oral; conditions: plasma; how it was run: as §3
Rattus norvegicus [11] = assay: Toxicity in rat at 200 mg/kg/day; format: organism-based; conditions: in vivo
[12] = Volume of distribution at steady state in guinea pig at 1 mg/kg, iv; format: ADME, organism-based, Cavia porcellus; design: dose 1 mg/kg, route intravenous; conditions: in vivo, read-out: Vdss; how it was run: as §2
[13] = Total clearance in rabbit at 0.1 mg/kg, iv; conditions: in vivo
Macaca fascicularis [14] = assay: Cmax in monkey at 1 mg/kg, po; conditions: cynomolgus monkey, in vivo
Liver = assay: Metabolic stability in guinea pig liver microsomes; format: ADME, Cavia porcellus; how it was run: as §1
Rattus norvegicus [15] = assay: Oral bioavailability in rat assessed as 4-[2-({6-Fluoro-2-[({[3-(methyloxy)phenyl]methyl}amino)-carbonyl]-4-oxo-3,4-dihydroquinazolin-5-yl}oxy)ethyl]-benzoic acid at 3 mg/kg; format: ADME, organism-based; conditions: in vivo
How it was run: (§4)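 The free-acid form was dosed orally in 0.5% methyl cellulose at 3 mg/kg to three male animals. Oral bioavailability was calculated.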

[16] = AUC in rabbit at 10 mg/kg, po; format: ADME, organism-based, Oryctolagus cuniculus; design: dose 10 mg/kg, route oral; conditions: plasma; how it was run: as §3
[17] = Cmax in dog at 10 mg/kg, po; format: ADME, organism-based, Canis lupus familiaris; design: dose 10 mg/kg, route oral; conditions: in vivo; how it was run: as §3
Macaca fascicularis [18] = assay: Volume of distribution at steady state in monkey at 1 mg/kg, iv; conditions: cynomolgus monkey, in vivo, read-out: Vdss
[19] = Oral bioavailability in dog at 10 mg/kg; format: ADME, organism-based, Canis lupus familiaris; conditions: in vivo; how it was run: as §3
[20] = AUC in rat at 10 mg/kg, po; format: ADME, organism-based; design: dose 10 mg/kg, route oral; conditions: plasma; how it was run: as §3
Canis familiaris = assay: Oral bioavailability in dog assessed as 4-[2-({6-Fluoro-2-[({[3-(methyloxy)phenyl]methyl}amino)-carbonyl]-4-oxo-3,4-dihydroquinazolin-5-yl}oxy)ethyl]-benzoic acid at 3 mg/kg; format: ADME, organism-based, Canis lupus familiaris; conditions: in vivo; how it was run: as §4
[21] = Tmax in rabbit at 10 mg/kg, po; format: ADME, organism-based, Oryctolagus cuniculus; design: dose 10 mg/kg, route oral; conditions: in vivo; how it was run: as §3
[22] = Volume of distribution at steady state in rabbit at 0.1 mg/kg, iv; conditions: in vivo, read-out: Vdss
[23] = Cmax in guinea pig at 3 mg/kg, po; format: ADME, organism-based, Cavia porcellus; design: dose 3 mg/kg, route oral; conditions: in vivo; how it was run: as §3
[24] = Volume of distribution at steady state in rat at 1 mg/kg, iv; format: ADME, organism-based; design: dose 1 mg/kg, route intravenous; conditions: in vivo, read-out: Vdss; how it was run: as §2
[25] = Tmax in guinea pig at 3 mg/kg, po; format: ADME, organism-based, Cavia porcellus; design: dose 3 mg/kg, route oral; conditions: in vivo; how it was run: as §3
[26] = Oral bioavailability in rat at 10 mg/kg; format: ADME, organism-based; conditions: in vivo; how it was run: as §3
[27] = Cmax in rabbit at 10 mg/kg, po; format: ADME, organism-based, Oryctolagus cuniculus; design: dose 10 mg/kg, route oral; conditions: in vivo; how it was run: as §3
[28] = Tmax in rat at 10 mg/kg, po; format: ADME, organism-based; design: dose 10 mg/kg, route oral; conditions: in vivo; how it was run: as §3
[29] = Metabolic stability in cynomolgus monkey liver microsomes
Macaca fascicularis [30] = assay: Oral bioavailability in monkey at 1 mg/kg; conditions: cynomolgus monkey, in vivo
Macaca fascicularis [31] = assay: Tmax in monkey at 1 mg/kg, po; conditions: cynomolgus monkey, in vivo
[32] = AUC in dog at 10 mg/kg, po; format: ADME, organism-based, Canis lupus familiaris; design: dose 10 mg/kg, route oral; conditions: plasma; how it was run: as §3
Macaca fascicularis [33] = assay: Oral bioavailability in monkey assessed as 4-[2-({6-Fluoro-2-[({[3-(methyloxy)phenyl]methyl}amino)-carbonyl]-4-oxo-3,4-dihydroquinazolin-5-yl}oxy)ethyl]-benzoic acid at 3 mg/kg; conditions: cynomolgus monkey, in vivo
Liver microsome = assay: Metabolic stability in human liver microsomes; format: ADME; how it was run: as §1
Cavia porcellus = assay: Oral bioavailability in guinea pig assessed as 4-[2-({6-Fluoro-2-[({[3-(methyloxy)phenyl]methyl}amino)-carbonyl]-4-oxo-3,4-dihydroquinazolin-5-yl}oxy)ethyl]-benzoic acid at 3 mg/kg; format: ADME, organism-based; conditions: in vivo; how it was run: as §4
[34] = Cmax in rat at 10 mg/kg, po; format: ADME, organism-based; design: dose 10 mg/kg, route oral; conditions: in vivo; how it was run: as §3
[35] = Volume of distribution at steady state in dog at 1 mg/kg, iv; format: ADME, organism-based, Canis lupus familiaris; design: dose 1 mg/kg, route intravenous; conditions: in vivo, read-out: Vdss; how it was run: as §2

COc1cccc(CNC(=O)c2nc3ccc(F)c(OCCc4ccc(C(=O)[O-])cc4)c3c(=O)[nH]2)c1.[Na+]
Stability [1]: 3 µL/min/mg
clearance (Macaca fascicularis [2]): 20.9 mL/min/kg
AUC (Macaca fascicularis [3]): 456 ng·h/mL
F (Oryctolagus cuniculus): 11%
clearance [4]: 26.9 mL/min/kg
clearance [5]: 34.6 mL/min/kg
clearance [6]: 3.08 mL/min/kg
bioavailability [7]: 35%
Tmax [8]: 1.7 h
bioavailability [9]: 74%
AUC [10]: 1410 ng·h/mL
Activity (Rattus norvegicus [11]): Non-toxic
Vd [12]: 5.39 L/kg
clearance [13]: 3.7 mL/min/kg
Cmax (Macaca fascicularis [14]): 45 ng/mL
Stability (Liver): 1 µL/min/mg
F (Rattus norvegicus [15]): 4.9%
AUC [16]: 15700 ng·h/mL
Cmax [17]: 3870 ng/mL
Vd (Macaca fascicularis [18]): 7.03 L/kg
bioavailability [19]: 58%
AUC [20]: 1600 ng·h/mL
F (Canis familiaris): 3%
Tmax [21]: 1.8 h
Vd [22]: 1.14 L/kg
Cmax [23]: 439 ng/mL
Vd [24]: 0.995 L/kg
Tmax [25]: 0.5 h
bioavailability [26]: 23%
Cmax [27]: 2290 ng/mL
Tmax [28]: 0.25 h
Stability [29]: 2 µL/min/mg
bioavailability (Macaca fascicularis [30]): 45%
Tmax (Macaca fascicularis [31]): 2.8 h
AUC [32]: 31800 ng·h/mL
F (Macaca fascicularis [33]): 1.5%
Stability (Liver microsome): 3 µL/min/mg
F (Cavia porcellus): 6.3%
Cmax [34]: 439 ng/mL
Vd [35]: 0.731 L/kg
